Assay results as given in ChEMBL document CHEMBL1156940, “Modified cap group suberoylanilide hydroxamic acid histone deacetylase inhibitor derivatives reveal improved selective antileukemic activity” (J Med Chem, 2010).
Calls of active or inactive are those of the source. No cut-off for these calls is given here.

Experiments:
HT-29 = assay: Antiproliferative activity against human HT-29 cells after 48 hrs by cell titer-glo assay; assay type: functional, cell-based; details: HT-29, 48 h
U-937 = assay: Antiproliferative activity against human U937 cells after 48 hrs by cell titer-glo assay; assay type: functional, cell-based; details: U-937, 48 h
Procedure, shortened: (§1)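 Cells kept in RPMI-1640 with 10% FBS at 37 °C, 5% CO2. 10^4 suspension cells were plated immediately before dosing. Compounds were added at 0.1–100 µM, final 1% DMSO, with DMSO vehicle control, and incubated 48 h. CellTiter-Glo luminescence was read. EC50 is the dose reducing luminescence to 50% of untreated cultures.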

SK-BR-3 = assay: Antiproliferative activity against human SK-BR-3 cells after 48 hrs by cell titer-glo assay; assay type: functional, cell-based; details: SK-BR-3, 48 h
K562 = assay: Antiproliferative activity against human K562 cells after 48 hrs by cell titer-glo assay; assay type: functional, cell-based; details: K562, 48 h; procedure, shortened: as §1
HL-60 = assay: Antiproliferative activity against human HL60 cells after 48 hrs by cell titer-glo assay; assay type: functional, cell-based; details: HL-60, 48 h
[1] = biological target: T1, Protein deacetylase HDAC6 (Homo sapiens) (UniProt Q9UBN7); assay: Inhibition of recombinant FLAG-tagged HDAC6 assessed as [3H]acetic acid release preincubated for 30 mins measured after 2 hrs by scintillation counting
T1 sequence (whole entry): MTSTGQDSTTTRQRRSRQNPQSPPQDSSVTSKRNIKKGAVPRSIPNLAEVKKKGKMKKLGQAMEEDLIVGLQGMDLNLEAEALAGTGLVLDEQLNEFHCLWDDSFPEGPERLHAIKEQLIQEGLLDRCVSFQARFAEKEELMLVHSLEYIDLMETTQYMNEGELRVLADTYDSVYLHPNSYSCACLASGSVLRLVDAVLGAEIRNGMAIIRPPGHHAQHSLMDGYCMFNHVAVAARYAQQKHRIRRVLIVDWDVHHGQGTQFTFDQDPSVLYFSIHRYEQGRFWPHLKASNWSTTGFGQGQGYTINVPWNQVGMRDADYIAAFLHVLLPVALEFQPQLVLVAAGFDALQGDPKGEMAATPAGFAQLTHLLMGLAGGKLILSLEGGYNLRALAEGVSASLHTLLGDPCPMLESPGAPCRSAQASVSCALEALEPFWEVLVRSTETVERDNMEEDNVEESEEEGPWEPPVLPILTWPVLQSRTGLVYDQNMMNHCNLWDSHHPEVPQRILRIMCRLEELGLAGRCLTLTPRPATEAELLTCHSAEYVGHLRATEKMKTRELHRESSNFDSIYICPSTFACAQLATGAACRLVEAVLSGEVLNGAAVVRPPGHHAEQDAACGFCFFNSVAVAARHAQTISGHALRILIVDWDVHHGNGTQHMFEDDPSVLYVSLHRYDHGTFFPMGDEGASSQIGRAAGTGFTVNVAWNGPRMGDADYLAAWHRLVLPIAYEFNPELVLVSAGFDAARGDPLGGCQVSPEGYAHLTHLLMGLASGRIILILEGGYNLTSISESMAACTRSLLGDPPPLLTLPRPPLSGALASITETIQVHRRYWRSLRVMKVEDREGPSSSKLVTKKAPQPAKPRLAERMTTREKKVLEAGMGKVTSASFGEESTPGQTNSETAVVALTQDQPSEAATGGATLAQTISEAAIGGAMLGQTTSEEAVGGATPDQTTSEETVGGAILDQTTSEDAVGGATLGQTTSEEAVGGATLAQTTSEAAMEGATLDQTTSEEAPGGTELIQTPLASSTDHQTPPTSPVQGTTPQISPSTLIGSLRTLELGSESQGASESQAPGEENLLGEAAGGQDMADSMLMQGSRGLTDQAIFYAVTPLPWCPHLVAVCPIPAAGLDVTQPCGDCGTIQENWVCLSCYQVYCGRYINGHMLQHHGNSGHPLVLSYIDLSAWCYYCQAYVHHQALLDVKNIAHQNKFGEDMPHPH
Procedure, shortened: (§2)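 FLAG-tagged HDAC1 or HDAC6 was immunopurified from stably expressing cell lines and washed in HDAC buffer (10 mM Tris-HCl pH 8.0, 10 mM NaCl, 10% glycerol). Enzyme was preincubated with inhibitor (1 µM) for 30 min at 4 °C, then given 20 000 cpm [3H]peracetylated H4 peptide for 2 h at 37 °C. The reaction was stopped with acetic acid/HCl, extracted into ethyl acetate, and released [3H]acetate counted by scintillation.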

[2] = biological target: Histone deacetylase 1 (Homo sapiens) (UniProt Q13547); assay: Inhibition of recombinant FLAG-tagged HDAC1 assessed as [3H]acetic acid release preincubated for 30 mins measured after 2 hrs by scintillation counting; procedure, shortened: as §2
Histone deacetylase 1 (Homo sapiens), sequence (Q13547 whole entry): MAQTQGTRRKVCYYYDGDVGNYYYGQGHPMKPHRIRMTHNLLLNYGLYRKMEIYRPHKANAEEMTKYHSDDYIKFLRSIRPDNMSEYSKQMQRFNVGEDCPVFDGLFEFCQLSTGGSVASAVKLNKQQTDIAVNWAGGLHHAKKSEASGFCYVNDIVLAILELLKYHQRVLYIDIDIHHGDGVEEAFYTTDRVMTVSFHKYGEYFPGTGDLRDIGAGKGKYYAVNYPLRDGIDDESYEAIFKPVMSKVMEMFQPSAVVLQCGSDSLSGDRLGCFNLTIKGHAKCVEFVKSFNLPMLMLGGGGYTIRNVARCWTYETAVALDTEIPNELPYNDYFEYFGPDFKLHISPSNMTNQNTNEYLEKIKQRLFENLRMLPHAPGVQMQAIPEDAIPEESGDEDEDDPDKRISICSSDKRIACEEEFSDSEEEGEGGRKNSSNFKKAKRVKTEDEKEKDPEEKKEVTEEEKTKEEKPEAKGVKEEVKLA

Jurkat = assay: Antiproliferative activity against human Jurkat JA16 cells after 48 hrs by cell titer-glo assay; assay type: functional, cell-based

| Structure (SMILES) | EC50 (HT-29) | EC50 (U-937) | EC50 (SK-BR-3) | EC50 (K562) | EC50 (HL-60) | Activity [1] | Activity [2] | EC50 (Jurkat) |
| --- | --- | --- | --- | --- | --- | --- | --- | --- |
| Nc1ccc(NC(=O)CCCCCCC(=O)NO)cc1 | 18 µM | 6.4 µM | 8.5 µM | – | – | – | – | – |
| O=C(CCCCCCC(=O)Nc1cccc(C(F)(F)F)c1)NO | 6.4 µM | 1.2 µM | 26 µM | – | – | – | – | – |
| O=C(CCCCCCC(=O)Nc1ccc(C(F)(F)F)cc1)NO | 1.4 µM | 0.45 µM | 2.2 µM | 2.1 µM | 1.54 µM | Active | Active | 0.53 µM |
| O=C(CCCCCCC(=O)Nc1cccc(Cl)c1)NO | 1 µM | 0.35 µM | 2 µM | 3.5 µM | 2.1 µM | Active | Active | 0.58 µM |
| O=C(CCCCCCC(=O)Nc1cccc(F)c1)NO | 1.4 µM | 0.5 µM | 1.9 µM | 2.4 µM | 1.25 µM | Active | Active | 0.64 µM |
| O=C(CCCCCCC(=O)Nc1ccc2c(c1)Cc1ccccc1-2)NO | 2.5 µM | 0.6 µM | 4 µM | 3.5 µM | 1.13 µM | Active | Active | 0.43 µM |
| O=C(CCCCCCC(=O)Nc1cccc2cccnc12)NO | > 100 µM | 26 µM | > 100 µM | – | – | – | – | – |
| O=C(CCCCCCC(=O)Nc1[nH]c(=O)ncc1F)NO | 63 µM | 26.5 µM | 40.5 µM | > 100 µM | 18 µM | – | – | 16 µM |
| N#Cc1ccc(NC(=O)CCCCCCC(=O)NO)cc1 | 42 µM | 7 µM | 8.8 µM | – | – | – | – | – |
| CN(C)c1ccc(NC(=O)CCCCCCC(=O)NO)cc1 | 3.15 µM | 1.7 µM | 4.2 µM | – | – | Active | Active | – |
| O=C(CCCCCCC(=O)Nc1ccc([N+](=O)[O-])cc1)NO | 76 µM | 22 µM | 58 µM | – | – | – | – | – |
